How the values were obtained:
[1] = Inhibition of Wnk1/2/4 in human HeLa cells lysate pre incubated for 15 mins followed by ATP acyl phosphate probe addition and measured after 10 mins by LC-MS/MS analysis; format: subcellular
[2] = target: Ribosomal protein S6 kinase alpha-3 (Homo sapiens, UniProt P51812); experiment: Inhibition of RSK2 domain 1 in human HeLa cells lysate at 2 uM pre incubated for 15 mins followed by ADP acyl phosphate probe addition and measured after 10 mins by LC-MS/MS analysis relative to control; format: subcellular; conditions: time 25.0 min
[3] = target: Tyrosine-protein kinase Lyn (Homo sapiens, UniProt P07948); experiment: Inhibition of LYN in human HeLa cells lysate at 50 uM pre incubated for 15 mins followed by ATP acyl phosphate probe addition and measured after 10 mins by LC-MS/MS analysis relative to control; format: subcellular; conditions: time 25.0 min
[4] = target: T1, Dual specificity mitogen-activated protein kinase kinase 6 (Homo sapiens) (UniProt P52564); experiment: Inhibition of MAP2K6 in human HeLa cells lysate at 50 uM pre incubated for 15 mins followed by ADP acyl phosphate probe addition and measured after 10 mins by LC-MS/MS analysis relative to control; format: subcellular; conditions: time 25.0 min
T1 sequence (whole entry): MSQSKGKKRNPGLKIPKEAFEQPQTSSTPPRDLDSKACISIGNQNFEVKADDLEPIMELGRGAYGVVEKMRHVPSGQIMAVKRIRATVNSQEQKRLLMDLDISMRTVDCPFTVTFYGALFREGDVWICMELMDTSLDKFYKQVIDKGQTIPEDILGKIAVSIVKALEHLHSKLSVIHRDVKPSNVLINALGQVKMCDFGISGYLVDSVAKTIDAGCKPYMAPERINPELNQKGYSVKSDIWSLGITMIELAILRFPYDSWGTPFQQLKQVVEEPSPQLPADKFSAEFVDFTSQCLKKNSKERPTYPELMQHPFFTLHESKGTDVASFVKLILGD

[5] = target: Phosphatidylinositol 4-kinase alpha (Homo sapiens, UniProt P42356); experiment: Inhibition of PIK4CA in human HeLa cells lysate at 10 uM pre incubated for 15 mins followed by ATP acyl phosphate probe addition and measured after 10 mins by LC-MS/MS analysis relative to control; format: subcellular; conditions: time 25.0 min
[6] = target: Calcium/calmodulin-dependent protein kinase type II subunit delta (Homo sapiens, UniProt Q13557); experiment: Inhibition of CAMK2d in human HeLa cells lysate at 2 uM pre incubated for 15 mins followed by ATP acyl phosphate probe addition and measured after 10 mins by LC-MS/MS analysis relative to control; format: subcellular; conditions: time 25.0 min
Outline: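 KiNativ-type profiling in HeLa lysate (5 mg/mL total protein). Lysate preincubated 15 min with inhibitor at 50, 10, 2, 0.8 or 0 μM, then ATP or ADP acylphosphate probe added (5 μM final) for 10 min. Reaction stopped with urea and analysed by targeted MS, using up to four fragment ions per kinase peptide-probe conjugate. % inhibition calculated against untreated lysate. Duplicate reactions.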

[7] = target: Phosphatidylinositol 3-kinase catalytic subunit type 3 (Homo sapiens, UniProt Q8NEB9); experiment: Inhibition of PIK3C3 in human HeLa cells lysate at 2 uM pre incubated for 15 mins followed by ATP acyl phosphate probe addition and measured after 10 mins by LC-MS/MS analysis relative to control; format: subcellular; conditions: time 25.0 min
[8] = target: Serine/threonine-protein kinase tousled-like 2 (Homo sapiens, UniProt Q86UE8); experiment: Inhibition of TLK2 in human HeLa cells lysate at 10 uM pre incubated for 15 mins followed by ADP acyl phosphate probe addition and measured after 10 mins by LC-MS/MS analysis relative to control; format: subcellular; conditions: time 25.0 min
Ephrin type-A receptor 2 = Ephrin type-A receptor 2 (Homo sapiens, UniProt P29317); experiment: Inhibition of EphA2 in human HeLa cells lysate pre incubated for 15 mins followed by ATP acyl phosphate probe addition and measured after 10 mins by LC-MS/MS analysis; format: subcellular
[9] = Inhibition of CDK5/PRKX/PRKY in human HeLa cells lysate at 2 uM pre incubated for 15 mins followed by ADP acyl phosphate probe addition and measured after 10 mins by LC-MS/MS analysis relative to control; conditions: 25 min, condition cancer
Outline: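 KiNativ profiling in HeLa lysate (5 mg/mL total protein). Lysate incubated 15 min with inhibitor at 50, 10, 2, 0.8 or 0 μM. ATP or ADP acylphosphate probe then added (5 μM final) and reacted 10 min. Reaction stopped with urea and analysed by targeted MS, using up to four fragment ions per kinase peptide-probe conjugate. % inhibition taken against untreated lysate. Run in duplicate.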

[10] = target: Serine/threonine-protein kinase SMG1 (Homo sapiens, UniProt Q96Q15); experiment: Inhibition of SMG1 in human HeLa cells lysate at 10 uM pre incubated for 15 mins followed by ATP acyl phosphate probe addition and measured after 10 mins by LC-MS/MS analysis relative to control; format: subcellular; conditions: time 25.0 min
[11] = Plasma concentration in C57Bl/6 mouse at 50 mg/kg, ip administered for 4 day and measured 8 hr post last dose by LC-MS/MS analysis; format: ADME, organism-based
[12] = target: Mitogen-activated protein kinase 3 (Homo sapiens, UniProt P27361); experiment: Inhibition of ERK1 in human HeLa cells lysate at 2 uM pre incubated for 15 mins followed by ADP acyl phosphate probe addition and measured after 10 mins by LC-MS/MS analysis relative to control; format: subcellular; conditions: time 25.0 min
[13] = target: Tyrosine-protein kinase Fyn (Homo sapiens, UniProt P06241); experiment: Inhibition of FYN in human HeLa cells lysate pre incubated for 15 mins followed by ADP acyl phosphate probe addition and measured after 10 mins by LC-MS/MS analysis; format: subcellular
[14] = target: MAP/microtubule affinity-regulating kinase 3 (Homo sapiens, UniProt P27448); experiment: Inhibition of MARK3 in human HeLa cells lysate at 10 uM pre incubated for 15 mins followed by ATP acyl phosphate probe addition and measured after 10 mins by LC-MS/MS analysis relative to control; format: subcellular; conditions: time 25.0 min
[15] = Volume of distribution at steady state in Sprague-Dawley rat at 1 mg/kg, iv measured up to 8 hrs by LC-MS/MS analysis; format: ADME, organism-based; conditions: in vivo, read-out: Vdss
[16] = target: T2, Dual specificity mitogen-activated protein kinase kinase 7 (Homo sapiens) (UniProt O14733); experiment: Inhibition of MAP2K7 in human HeLa cells lysate at 10 uM pre incubated for 15 mins followed by ADP acyl phosphate probe addition and measured after 10 mins by LC-MS/MS analysis relative to control; format: subcellular; conditions: time 25.0 min
T2 sequence (whole entry): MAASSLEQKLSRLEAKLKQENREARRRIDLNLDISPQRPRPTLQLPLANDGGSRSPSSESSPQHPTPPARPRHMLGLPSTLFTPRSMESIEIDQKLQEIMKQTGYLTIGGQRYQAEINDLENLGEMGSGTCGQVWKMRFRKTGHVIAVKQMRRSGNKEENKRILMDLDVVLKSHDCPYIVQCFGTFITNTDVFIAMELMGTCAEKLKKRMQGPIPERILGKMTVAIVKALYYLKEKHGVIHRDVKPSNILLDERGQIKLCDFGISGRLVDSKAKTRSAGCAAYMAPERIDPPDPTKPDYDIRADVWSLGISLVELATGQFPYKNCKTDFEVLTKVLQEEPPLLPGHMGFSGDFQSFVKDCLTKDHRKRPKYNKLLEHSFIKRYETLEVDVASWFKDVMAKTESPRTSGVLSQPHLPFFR

Sequence of Phosphatidylinositol 3-kinase catalytic subunit type 3 (Q8NEB9 whole entry): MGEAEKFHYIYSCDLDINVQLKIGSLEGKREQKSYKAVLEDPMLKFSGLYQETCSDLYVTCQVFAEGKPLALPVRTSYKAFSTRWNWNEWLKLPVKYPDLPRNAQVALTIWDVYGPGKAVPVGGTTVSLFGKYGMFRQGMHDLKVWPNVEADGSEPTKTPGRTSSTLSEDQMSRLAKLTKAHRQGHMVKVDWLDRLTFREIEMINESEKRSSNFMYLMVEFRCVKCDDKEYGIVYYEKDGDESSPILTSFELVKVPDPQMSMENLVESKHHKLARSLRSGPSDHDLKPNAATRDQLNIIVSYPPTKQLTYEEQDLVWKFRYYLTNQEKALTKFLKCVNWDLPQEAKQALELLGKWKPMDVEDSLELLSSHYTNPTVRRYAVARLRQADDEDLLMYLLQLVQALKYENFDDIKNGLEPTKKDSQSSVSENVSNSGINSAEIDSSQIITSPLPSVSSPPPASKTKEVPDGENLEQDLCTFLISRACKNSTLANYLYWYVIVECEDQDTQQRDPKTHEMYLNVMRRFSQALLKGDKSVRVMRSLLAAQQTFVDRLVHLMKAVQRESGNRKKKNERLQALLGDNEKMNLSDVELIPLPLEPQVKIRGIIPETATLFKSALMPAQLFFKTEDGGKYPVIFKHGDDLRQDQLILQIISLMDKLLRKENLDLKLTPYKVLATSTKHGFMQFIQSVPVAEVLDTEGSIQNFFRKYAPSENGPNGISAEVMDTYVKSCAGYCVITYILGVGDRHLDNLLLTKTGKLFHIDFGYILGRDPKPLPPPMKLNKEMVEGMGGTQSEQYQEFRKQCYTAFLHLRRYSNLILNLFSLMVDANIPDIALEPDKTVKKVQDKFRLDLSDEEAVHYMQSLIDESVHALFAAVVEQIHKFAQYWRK
Sequence of Tyrosine-protein kinase Lyn (P07948 2-512 limits assumed): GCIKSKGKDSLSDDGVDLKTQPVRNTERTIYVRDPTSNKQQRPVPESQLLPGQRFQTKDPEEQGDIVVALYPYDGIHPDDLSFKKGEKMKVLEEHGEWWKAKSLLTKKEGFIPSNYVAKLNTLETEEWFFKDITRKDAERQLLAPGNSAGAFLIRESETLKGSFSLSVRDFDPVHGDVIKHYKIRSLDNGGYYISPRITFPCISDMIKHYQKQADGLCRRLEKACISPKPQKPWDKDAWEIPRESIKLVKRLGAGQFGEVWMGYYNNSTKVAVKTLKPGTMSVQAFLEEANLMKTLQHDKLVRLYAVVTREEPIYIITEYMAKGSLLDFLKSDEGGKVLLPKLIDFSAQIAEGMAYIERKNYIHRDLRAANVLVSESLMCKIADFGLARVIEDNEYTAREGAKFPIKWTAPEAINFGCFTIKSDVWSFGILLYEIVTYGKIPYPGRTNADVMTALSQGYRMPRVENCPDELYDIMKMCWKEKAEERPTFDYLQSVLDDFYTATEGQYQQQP
Sequence of Ephrin type-A receptor 2 (P29317 whole entry): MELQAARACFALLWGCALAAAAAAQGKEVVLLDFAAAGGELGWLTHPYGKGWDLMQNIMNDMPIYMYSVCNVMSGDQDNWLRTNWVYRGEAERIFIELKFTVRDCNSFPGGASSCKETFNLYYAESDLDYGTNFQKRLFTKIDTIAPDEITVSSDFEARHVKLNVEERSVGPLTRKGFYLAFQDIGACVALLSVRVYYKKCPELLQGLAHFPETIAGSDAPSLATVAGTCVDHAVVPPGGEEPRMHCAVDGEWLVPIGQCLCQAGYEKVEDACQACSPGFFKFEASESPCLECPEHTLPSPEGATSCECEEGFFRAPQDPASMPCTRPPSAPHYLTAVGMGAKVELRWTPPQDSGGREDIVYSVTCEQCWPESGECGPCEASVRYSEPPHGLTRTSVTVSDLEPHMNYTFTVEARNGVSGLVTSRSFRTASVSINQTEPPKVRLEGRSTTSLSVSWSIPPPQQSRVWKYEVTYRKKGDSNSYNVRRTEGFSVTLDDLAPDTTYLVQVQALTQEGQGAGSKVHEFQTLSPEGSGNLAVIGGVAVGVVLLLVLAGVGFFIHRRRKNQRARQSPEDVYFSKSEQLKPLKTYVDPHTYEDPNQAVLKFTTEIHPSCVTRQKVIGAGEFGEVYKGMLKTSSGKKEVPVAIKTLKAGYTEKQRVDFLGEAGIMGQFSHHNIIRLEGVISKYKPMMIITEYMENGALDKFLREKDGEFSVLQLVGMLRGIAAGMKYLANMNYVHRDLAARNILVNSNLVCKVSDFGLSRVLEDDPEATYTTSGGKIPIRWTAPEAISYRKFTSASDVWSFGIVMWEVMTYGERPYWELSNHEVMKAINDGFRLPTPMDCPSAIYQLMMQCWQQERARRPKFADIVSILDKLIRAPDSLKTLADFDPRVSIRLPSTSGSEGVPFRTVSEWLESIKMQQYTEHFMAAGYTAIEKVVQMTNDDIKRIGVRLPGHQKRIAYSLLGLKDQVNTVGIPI
Sequence of Calcium/calmodulin-dependent protein kinase type II subunit delta (Q13557 whole entry, the tested form may be a part): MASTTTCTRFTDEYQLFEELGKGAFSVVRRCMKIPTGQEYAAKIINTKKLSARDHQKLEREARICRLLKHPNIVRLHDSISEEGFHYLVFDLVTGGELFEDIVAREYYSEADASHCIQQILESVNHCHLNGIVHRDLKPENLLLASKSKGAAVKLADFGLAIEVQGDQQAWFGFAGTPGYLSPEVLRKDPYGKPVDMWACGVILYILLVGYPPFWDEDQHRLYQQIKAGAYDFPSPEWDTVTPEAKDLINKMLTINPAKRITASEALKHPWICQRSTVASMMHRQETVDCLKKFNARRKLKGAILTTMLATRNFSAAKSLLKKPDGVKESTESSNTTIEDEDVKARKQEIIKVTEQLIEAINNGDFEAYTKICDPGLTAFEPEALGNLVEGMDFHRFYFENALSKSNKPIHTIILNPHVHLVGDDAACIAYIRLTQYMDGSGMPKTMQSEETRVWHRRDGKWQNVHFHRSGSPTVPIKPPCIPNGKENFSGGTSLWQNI
Sequence of Phosphatidylinositol 4-kinase alpha (P42356 whole entry, looked up): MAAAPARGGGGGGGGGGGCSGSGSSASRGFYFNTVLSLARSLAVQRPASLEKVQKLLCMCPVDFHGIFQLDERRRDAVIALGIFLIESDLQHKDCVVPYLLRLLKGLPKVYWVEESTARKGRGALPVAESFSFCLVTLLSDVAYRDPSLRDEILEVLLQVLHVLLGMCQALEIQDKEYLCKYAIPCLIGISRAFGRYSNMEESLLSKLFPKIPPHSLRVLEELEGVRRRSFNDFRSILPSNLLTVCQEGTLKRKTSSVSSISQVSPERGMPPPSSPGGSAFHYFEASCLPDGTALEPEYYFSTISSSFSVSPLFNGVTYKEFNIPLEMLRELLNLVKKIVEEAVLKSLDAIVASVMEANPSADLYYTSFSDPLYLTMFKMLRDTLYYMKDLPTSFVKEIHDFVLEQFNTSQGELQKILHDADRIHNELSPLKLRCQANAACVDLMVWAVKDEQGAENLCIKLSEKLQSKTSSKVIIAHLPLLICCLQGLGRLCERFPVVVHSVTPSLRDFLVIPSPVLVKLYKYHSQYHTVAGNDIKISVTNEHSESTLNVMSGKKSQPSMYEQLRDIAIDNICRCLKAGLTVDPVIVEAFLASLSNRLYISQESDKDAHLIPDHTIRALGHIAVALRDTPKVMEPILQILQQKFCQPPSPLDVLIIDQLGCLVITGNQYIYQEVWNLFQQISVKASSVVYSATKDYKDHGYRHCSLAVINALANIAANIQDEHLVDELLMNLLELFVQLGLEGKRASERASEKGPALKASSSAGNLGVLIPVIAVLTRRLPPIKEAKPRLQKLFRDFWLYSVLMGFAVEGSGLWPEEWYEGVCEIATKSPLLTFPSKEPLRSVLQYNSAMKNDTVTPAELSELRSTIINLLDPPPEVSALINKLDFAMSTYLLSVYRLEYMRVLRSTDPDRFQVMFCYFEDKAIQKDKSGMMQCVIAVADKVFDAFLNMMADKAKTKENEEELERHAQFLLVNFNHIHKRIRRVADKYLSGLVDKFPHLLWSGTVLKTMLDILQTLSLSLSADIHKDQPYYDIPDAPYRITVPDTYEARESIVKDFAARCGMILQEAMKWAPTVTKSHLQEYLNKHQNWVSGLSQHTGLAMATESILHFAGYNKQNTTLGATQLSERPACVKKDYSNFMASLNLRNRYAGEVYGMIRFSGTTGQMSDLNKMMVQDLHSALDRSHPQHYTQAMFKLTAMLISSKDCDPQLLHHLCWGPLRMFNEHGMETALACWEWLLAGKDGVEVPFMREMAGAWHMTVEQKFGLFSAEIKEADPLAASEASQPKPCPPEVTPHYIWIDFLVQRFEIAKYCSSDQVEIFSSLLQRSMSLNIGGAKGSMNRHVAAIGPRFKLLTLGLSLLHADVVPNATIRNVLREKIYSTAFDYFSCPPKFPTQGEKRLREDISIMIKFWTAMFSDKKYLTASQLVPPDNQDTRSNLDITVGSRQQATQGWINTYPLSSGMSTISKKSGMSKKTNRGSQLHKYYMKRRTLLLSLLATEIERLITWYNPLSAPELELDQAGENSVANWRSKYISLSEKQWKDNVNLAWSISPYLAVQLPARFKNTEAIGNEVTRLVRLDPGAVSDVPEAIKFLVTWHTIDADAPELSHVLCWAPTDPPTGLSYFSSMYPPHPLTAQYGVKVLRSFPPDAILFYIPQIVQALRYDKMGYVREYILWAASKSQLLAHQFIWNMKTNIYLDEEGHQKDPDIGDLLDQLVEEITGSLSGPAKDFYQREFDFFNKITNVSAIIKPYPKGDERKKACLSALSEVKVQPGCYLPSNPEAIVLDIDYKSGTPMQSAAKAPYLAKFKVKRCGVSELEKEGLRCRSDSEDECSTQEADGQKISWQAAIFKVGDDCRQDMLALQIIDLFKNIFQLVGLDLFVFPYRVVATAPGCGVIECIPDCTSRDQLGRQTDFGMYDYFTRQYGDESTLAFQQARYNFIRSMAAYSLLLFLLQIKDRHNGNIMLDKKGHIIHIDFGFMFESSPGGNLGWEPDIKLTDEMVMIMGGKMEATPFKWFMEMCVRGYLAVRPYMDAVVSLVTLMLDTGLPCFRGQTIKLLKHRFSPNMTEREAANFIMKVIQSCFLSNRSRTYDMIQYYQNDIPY

CCOc1cc(N2CCC(O)CC2)ccc1Nc1ncc2c(n1)N(C)c1ccccc1C(=O)N2C gave an IC50 [1] greater than 50 µM, an inhibition [2] of 4.9% and an inhibition [3] of -5.2%. It also gave an inhibition [4] of 9.1%, an inhibition [5] of 7.7% and an inhibition [6] of -1.1%. For the same molecule, the inhibition [7] was -0.4%, the inhibition [8] was 0.4% and the IC50 (Ephrin type-A receptor 2) was greater than 50 µM. The inhibition at 2 µM [9] was 9.4%, the inhibition [10] was 3.9% and the concentration at 96 h [11] was 9 µM. It also gave an inhibition [12] of 16.2%, an IC50 [13] greater than 50 µM and an inhibition [14] of -9.2%. The Vd [15] was 3.4 L/kg and the inhibition [16] was -9.9%.
